Reference: PubChem BioAssay AID504382 (The Scripps Research Institute Molecular Screening Center, 2011)
Values joined by “and” are separate entries in the source; they are usually repeats but may differ in a detail not shown here. Identical values can stand only once. In all, about 2,500 compounds went through this assay and about 460 (18%) were called active. These entries were drawn from the full list. Unmarked numbers belong to inactive results.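 The calls were made as follows: active = mean activation above a cutoff of low control average plus 3 SD from the earlier screen (cut at about 12% in these data); inactive = the rest.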

assay: IANBD-channel fluorescence artefacts in buffer – biochemical, artefact control for cardiac RTF calcium sensitizer project, confirmation (AID 504382); details: IANBD fluorescence interference counterscreen, EC20 Ca2+, at 7.2 µM, stronger effect = higher value, scaled: EC20 calcium 0, EC100 calcium 100
How it was run: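 Medium: MOPS/KCl/MgCl2/EGTA/NTA/DTT buffer, pH 7.2 | Reagent: EC20 calcium, 0.472 mM | Compound dosing: 7.2 µM single dose | Times: 15 min compound exposure at 25 °C | Signal: Fluorescence, 480/540 nm | Measure: Interference relative to controls | Repeats: Triplicate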

First: CCOC(=O)c1c(-c2ccccc2Cl)csc1NC(=O)c1cc(S(=O)(=O)N2CCOCC2)ccc1C
Second: CC(C)(C)c1cc(NC(=O)c2cccc(S(=O)(=O)N3CCOCC3)c2)no1
The fluorescence artifact activation of the first is lower: -0.04% for the first, 7.6% for the second.

First: Cn1cc(/C=C2\SC(=S)N(N3CCOCC3)C2=O)c2ccccc21
Second: O=C1/C(=C/c2cccnc2)SC(=S)N1N1CCOCC1
The fluorescence artifact activation of the first is higher: 0.4% for the first, 0.1% for the second.

Compared with `COC(=O)C1=C(C(=O)c2ccc(C)cc2)C(c2ccc(OC)c(OC)c2)n2nnnc2N1` (stereo not drawn), `COc1ccc(/C=c2\s/c(=C/C(=O)c3ccc(C)cc3)[nH]c2=O)c(OC)c1` is higher in fluorescence artifact activation: 0% for the first, 0.16% for the second.

Compared with `COc1ccccc1N1C(=O)C2C(C(=O)c3ccccc3)=NN(c3ccccc3)C2C1=O` (stereo not drawn), `O=C(Nc1cnn(Cc2c(Cl)cccc2Cl)c1)C(c1ccccc1)c1ccccc1` is lower in fluorescence artifact activation: 1.87% for the first, -0.07% for the second.

Going from `Fc1ccc(C2=CC(c3ccco3)n3ncnc3N2)cc1` (stereo not drawn) to `COc1cc(C2C=C(c3cccs3)Nc3ncnn32)cc(OC)c1OC` (stereo not drawn), the fluorescence artifact activation falls from 3.08% to 0.2%.

Compared with `Cc1ccc(S(=O)(=O)/N=C2/NC(=O)/C(=C/c3cc([N+](=O)[O-])ccc3O)S2)cc1`, `COc1ccc(-c2nn(CCC(=O)O)cc2/C=C2\SC(N)=NC2=O)cc1` is lower in fluorescence artifact activation: 1.59% for the first, 0% for the second.

First: COC(=O)[C@@H]1C[C@@]2(O)[C@H](O)[C@H](O)[C@H](O)C[C@H]2N1C/C=C/c1ccccc1
Second: CCOC(=O)/C(C#N)=C\c1ccc(N2CCN(C/C=C/c3ccccc3)CC2)cc1
The fluorescence artifact activation of the first is higher: 2.09% for the first, 0.17% for the second.

Going from `CC(=O)Nc1cccc(C(=O)/C=C/c2ccc(N(C)C)cc2)c1` to `CC(OC(=O)/C(C#N)=C/c1ccc(N(C)C)cc1)C(=O)N(C)Cc1ccccc1` (stereo not drawn), the fluorescence artifact activation falls from 6.61% to 4.84%.

Going from `O=C(Nn1cnnc1)c1cc([N+](=O)[O-])cc([N+](=O)[O-])c1` to `CCOC(=O)c1c(NC(=O)c2ccno2)c2cc([N+](=O)[O-])ccc2n1C`, the fluorescence artifact activation falls from 0.03% to 0%.

Going from `COc1ccc2nc3ccccc3[n+]([O-])c2c1` to `COc1ccc(OC)c(/C=C/c2nc3ccccc3[nH]c2=O)c1`, the fluorescence artifact activation falls from 2.24% to 0.12%.

First: CN1/C(=C\C(=O)c2ccco2)C(C)(C)c2ccccc21
Second: CCc1ccccc1NC(=S)NCc1cccn1C
The fluorescence artifact activation of the first is lower: -0.02% for the first, -0.01% for the second.

Compared with `COc1ccc2[nH]c3c(c2c1)CCNC3c1ccc([N+](=O)[O-])o1` (stereo not drawn), `COc1ccc(Nc2cc(C)nc3ccc(OC)cc23)cc1` is higher in fluorescence artifact activation: -0.02% for the first, 0.01% for the second.

Going from `COc1ccc(NC(=O)CSc2ccc3c4c(cccc24)C(=O)c2ccccc2-3)cc1` to `COc1ccccc1-c1nnc(SCC(=O)Nc2ccc3[nH]c(=O)[nH]c3c2)n1N`, the fluorescence artifact activation falls from 0.08% to -0.06%.

Going from `CC(=O)c1cccc(Nc2cc(C)nc3ccc(C)cc23)c1` to `Cc1cc(C)c(C(N)=O)c(Nc2ccc(F)cc2)n1`, the fluorescence artifact activation falls from 4.88% to 0.09%.

Compared with `CCOC(=O)COn1c(=O)c(-c2cc3ccccc3o2)[n+]([O-])c2ccccc21`, `CCN(CC)C(=O)Cn1c(C)c(/C=C/c2cc[n+](C)cc2)c2ccccc21` is higher in fluorescence artifact activation: -0.09% for the first, 0.06% for the second.

Going from `CCCC[C@H]1COCCS(=O)(=O)N1Cc1ccc(F)cc1` to `CCc1ccc(/C=C2\Oc3c(ccc(O)c3CN3CCN(C)CC3)C2=O)cc1`, the fluorescence artifact activation falls from 0.08% to -0.01%.

Going from `O=C(NCC1CCCO1)c1cccc2c1C(=O)c1ccc(N3CCC(Cc4ccccc4)CC3)cc1S2(=O)=O` (stereo not drawn) to `CC1(OC(=O)CCc2ccccc2)C(=O)C=C2C=C(c3ccc(C#N)cc3)N(C3CCCC3)C=C2C1=O` (stereo not drawn), the fluorescence artifact activation falls from 0.63% to -0.06%.

Going from `O=C(NCC1CCCO1)c1c(O)nc2sccn2c1=O` (stereo not drawn) to `N#C/C(=C\c1ccc(N2CCOCC2)o1)C(=O)NCC1CCCO1` (stereo not drawn), the fluorescence artifact activation falls from 1.06% to -0.1%.

Compared with `CC(O)c1cccc(N=Cc2ccc3ccccc3c2O)c1` (stereo not drawn), `O=c1[nH]c2ccccc2nc1/C=C/c1ccc(F)cc1` is lower in fluorescence artifact activation: 6.46% for the first, 0.04% for the second.

First: COc1ccc(/C=C/C=C2\N=C(SC)SC2=O)cc1
Second: C=CCNC(=S)NNC(=O)c1ccc(OCC(C)C)cc1
The fluorescence artifact activation of the first is lower: -0.02% for the first, 0.28% for the second.

Compared with `CN(C)NC(=O)c1ccc([N+](=O)[O-])s1`, `Cc1ccccc1N(CC(N)=O)S(C)(=O)=O` is lower in fluorescence artifact activation: 7.24% for the first, -0.02% for the second.

First: O=C1c2ccccc2-c2onc3ccc(N4CCCC4)c1c23
Second: CN1CCN(c2nc3c(c(=O)n(C)c(=O)n3C)n2Cc2ccccc2F)CC1
The fluorescence artifact activation of the first is higher: 0.15% for the first, 0.14% for the second.

Going from `CS(=O)(=O)N(CC(=O)O)Cc1cccc(CN(CC(=O)O)S(C)(=O)=O)c1` to `CN(C)C(CNC(=O)c1cccc(S(=O)(=O)N(C)C)c1)c1ccccc1` (stereo not drawn), the fluorescence artifact activation rises from 0.86% to 4.02%.

Going from `C=CCN1C=CC(=C/C=C(/C#N)C(=O)OCC)C=C1` to `CCOC(=O)/C(C#N)=C\C=C1C=CN(C)C=C1`, the fluorescence artifact activation rises from -0.04% to 0.04%.

Going from `CCc1ccc(C2C(C#N)=C(N)SC(N)=C2C#N)s1` to `CCCCC1OC2(C)OC(=N)C1(C#N)C(C#N)(C#N)C2c1ccccc1` (stereo not drawn), the fluorescence artifact activation rises from 0.05% to 0.23%.

First: Cc1cc(/C=C2/NC(=O)N(Cc3ccccc3F)C2=O)c(C)n1C
Second: CSc1nc2c(c(=O)[nH]c(=O)n2C)n1CCCc1ccccc1
The fluorescence artifact activation of the first is higher: 5.71% for the first, 0.1% for the second.

Compared with `C=CCNc1nc2c(c(=O)[nH]c(=O)n2C)n1CCCc1ccccc1`, `O=c1[nH]c2ccccc2nc1/C=C(\O)c1cccs1` is higher in fluorescence artifact activation: -0.06% for the first, 1.76% for the second.

Going from `COc1ccccc1N=Cc1c(C)c(C#N)c2[nH]c3ccccc3n2c1=O` to `COc1ccc(C2c3ccc(O)cc3Oc3ncn(Cc4ccccc4)c(=N)c32)cc1OC` (stereo not drawn), the fluorescence artifact activation rises from -0.03% to 0.06%.

Compared with `Cc1cccc(C)c1-n1c(C)nn(-c2ncc(C(F)(F)F)cc2Cl)c1=O`, `CCN(C(=O)c1cnc(NC(C)C)cc1C(F)(F)F)c1ccc(Cl)cc1` is lower in fluorescence artifact activation: 0.09% for the first, -0.05% for the second.

Compared with `Cc1nc(Cl)c2c(n1)NC1=C(O2)C(=O)CCC1`, `COc1ccc2[nH]c3c(c2c1)CCN1C(=O)C(CC(=O)NCCCn2ccnc2)C[C@H](C(=O)N2CCCCC2)[C@@]31C` (stereo partly drawn) is lower in fluorescence artifact activation: 0.77% for the first, -0.02% for the second.

First: CCOC(=O)c1ccc(N=c2sc(C(=O)OC)cc(=O)n2CCCN2CCOCC2)cc1
Second: COCCNC(=O)/C(C#N)=C/c1ccc(N2CCOCC2)o1
The fluorescence artifact activation of the first is higher: -0.02% for the first, -0.05% for the second.

First: C[C@H](CO)N1C[C@H](C)[C@@H](CN(C)C(=O)Nc2ccccc2)Oc2ccc(NC(=O)Nc3ccc4c(c3)OCO4)cc2C1=O
Second: O=C(Nc1ccccc1-c1ccccc1)c1ccc(Cl)c([N+](=O)[O-])c1
The fluorescence artifact activation of the first is lower: -0.07% for the first, 8.22% for the second.

First: COC(=O)CCc1c(C)c(C(=O)c2cc(F)c(F)c(F)c2F)c2ccccn12
Second: Cc1cc(C)n(-c2ccc(C(=O)O)cc2)n1
The fluorescence artifact activation of the first is lower: -0.04% for the first, 0.39% for the second.

First: COc1ccc(C2c3ccc(O)cc3Oc3ncn(Cc4ccco4)c(=N)c32)cc1 (stereo not drawn)
Second: N#C/C(=C(/O)COC(=O)COc1ccc(Cl)cc1)c1nc2ccccc2[nH]1
The fluorescence artifact activation of the first is higher: 0.14% for the first, 0% for the second.

Compared with `CCN(CC)C(=S)SCC(=O)c1c(C)[nH]c2ccccc12`, `CCOC(=O)/C(C#N)=C(C)/C=C1\Sc2ccccc2N1CC` is lower in fluorescence artifact activation: 7.38% for the first, 4.14% for the second.

Going from `COc1ccc(S(=O)(=O)N2CCSC2)cc1C` to `CN(C)c1ccc(/C=N/N(CCO)C2=NS(=O)(=O)c3ccccc32)cc1`, the fluorescence artifact activation rises from 0.17% to 0.26%.

Compared with `COC1C(CO)OC(n2c3c(Cl)cccc3c3c4c(c5c6cccc(Cl)c6[nH]c5c32)C(=O)NC4=O)C(O)C1O` (stereo not drawn), `CCCCCCC(=O)N/N=C/c1ccco1` is higher in fluorescence artifact activation: 0.02% for the first, 0.06% for the second.

For `CN(C)c1ccc(C2C=C(c3ccc(Cl)cc3OC(F)F)Nc3ncnn32)cc1` (stereo not drawn), the fluorescence artifact activation was 28.8% (active).
For `COc1ccc2nc(-c3ccccn3)[nH]c2c1`, the fluorescence artifact activation was 20.2% (active).
With `COc1ccc(Nc2cccc3ccccc23)cc1` the fluorescence artifact activation was 53.2% (active).
For `O=C(NCC1CCCO1)c1ccc2c(c1)C(=O)N(c1cccc([N+](=O)[O-])c1)C2=O` (stereo not drawn), the fluorescence artifact activation was 14% (active).
In the case of `COc1ccc(/C=C/c2nc3sc4c(c3c(=O)o2)CCC4)cc1`, the fluorescence artifact activation is reported as 121% (active).
For `Cc1ccc(-c2nc3ncccn3c2Nc2ccc3c(c2)OCCO3)o1`, the fluorescence artifact activation was 73.3% (active).
With `CCCCCCN1C=CC(=C/C=C(\C#N)C(=O)OCC)C=C1` the fluorescence artifact activation was 168% (active).
With `COC(=O)CSc1nc2c(c(=O)n(C)c(=O)n2C)n1CCCc1ccccc1` the fluorescence artifact activation was 52.3% (active).
In the case of `CCOC(=O)CSc1nc2c(c(=O)n(C)c(=O)n2C)n1Cc1ccccc1F`, the fluorescence artifact activation is reported as 502% (active).
In the case of `CCc1nc(Nc2ccc(O)cc2)c2oc3ccccc3c2n1`, the fluorescence artifact activation is reported as 20.3% (active).
In the case of `N#C/C(=C\c1ccc(N2CCOCC2)o1)C(=O)NCCc1ccccc1`, the fluorescence artifact activation is reported as 20.6% (active).
With `N#C/C(=C/c1ccc(N2CCCCC2)o1)C(=O)NCCc1c[nH]c2ccccc12` the fluorescence artifact activation was 12.8% (active).
In the case of `N=c1c2c(ncn1Cc1ccco1)Oc1cc(O)ccc1C2c1ccccc1` (stereo not drawn), the fluorescence artifact activation is reported as 20% (active).
For `CCOC(=O)/C(C#N)=C/c1ccc(N2CCN(Cc3ccccc3)CC2)cc1`, the fluorescence artifact activation was 82.2% (active).
For `Cc1cc(C)n(C2CCCCC2OC(=O)CCc2ccccc2)n1` (stereo not drawn), the fluorescence artifact activation was 13% (active).
In the case of `CN1CCC2(CC1)C1CN(C)CC=C1C(C#N)=C(N)C2(C#N)C#N` (stereo not drawn), the fluorescence artifact activation is reported as -0.05% and 6.98%.
In the case of `Cc1sc(NC(=O)CSc2nnc(C(C)C)n2C)c(C#N)c1C`, the fluorescence artifact activation is reported as 21.9% (active).
With `O=c1[nH]c2ccccc2nc1/C=C/c1ccccc1` the fluorescence artifact activation was 119% (active).
With `CS(=O)(=O)N(CC(=O)N/N=C/c1ccco1)c1ccccc1Br` the fluorescence artifact activation was 48.6% (active).
